Consider 5 compounds from ChEMBL document CHEMBL1136016, “Synthesis, biological activity, and molecular modeling investigation of new pyrazolo[4,3-e]-1,2,4-triazolo[1,5-c]pyrimidine derivatives as human A(3) adenosine receptor antagonists” (J Med Chem, 2002).

A value given as a limit tells only on which side of the number the result lay.

Experiment [1] addresses T1, Adenosine receptor A1 (Homo sapiens, UniProt P30542).
T1 sequence (P30542 whole entry): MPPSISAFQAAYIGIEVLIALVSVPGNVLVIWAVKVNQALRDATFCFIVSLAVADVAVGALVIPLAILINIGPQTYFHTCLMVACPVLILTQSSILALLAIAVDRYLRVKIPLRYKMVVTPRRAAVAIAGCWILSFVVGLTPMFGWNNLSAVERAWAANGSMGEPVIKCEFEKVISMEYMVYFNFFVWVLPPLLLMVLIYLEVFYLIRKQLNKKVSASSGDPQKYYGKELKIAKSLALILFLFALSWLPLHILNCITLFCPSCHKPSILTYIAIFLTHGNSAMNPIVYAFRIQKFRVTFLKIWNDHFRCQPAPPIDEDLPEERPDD
Kind of experiment: Displacement of [3H]DPCPX from human Adenosine A1 receptor expressed in CHO cells; range 389-640. Type of experiment: cell-based. An outline of the steps:
(§1)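 Human recombinant A1 receptor in CHO cell membranes, resuspended in 50 mM Tris HCl pH 7.4. Displacement run 120 min at 25 °C with 1 nM [3H]DPCPX, 50 µg protein per assay, and at least six to eight test concentrations. Nonspecific binding defined with CHA. Bound and free separated on glass-fiber filters; filter radioactivity counted. n = 3-6.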

The target in experiment [2] is T2, Adenosine receptor A3 (Homo sapiens, UniProt P0DMS8).
T2 sequence (P0DMS8 whole entry): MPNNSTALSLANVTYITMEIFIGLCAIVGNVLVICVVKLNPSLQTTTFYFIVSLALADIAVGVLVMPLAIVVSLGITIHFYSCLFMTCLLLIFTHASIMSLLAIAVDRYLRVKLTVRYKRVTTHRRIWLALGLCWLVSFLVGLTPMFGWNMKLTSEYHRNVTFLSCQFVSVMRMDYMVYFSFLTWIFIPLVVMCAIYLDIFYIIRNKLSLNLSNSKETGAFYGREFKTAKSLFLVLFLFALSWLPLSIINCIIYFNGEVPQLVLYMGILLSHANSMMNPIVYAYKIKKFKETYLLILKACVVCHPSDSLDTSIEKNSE
In words: Displacement of [3H]MRE3008-F20 from human Adenosine A3 receptor expressed in HEK cells; range 0.29-0.47. It is filed as cell-based, HEK293.

Experiment [3] concerns the target T3, Adenosine receptor A2a (Homo sapiens, UniProt P29274). In words: Displacement of [3H]SCH-58261 from human Adenosine A2A receptor expressed in HEK293 cells; range 30-54. Type of experiment: cell-based.
Experiment [4] deals with T4, Adenosine receptor A2b (Homo sapiens, UniProt P29275).
T4 sequence (P29275 whole entry): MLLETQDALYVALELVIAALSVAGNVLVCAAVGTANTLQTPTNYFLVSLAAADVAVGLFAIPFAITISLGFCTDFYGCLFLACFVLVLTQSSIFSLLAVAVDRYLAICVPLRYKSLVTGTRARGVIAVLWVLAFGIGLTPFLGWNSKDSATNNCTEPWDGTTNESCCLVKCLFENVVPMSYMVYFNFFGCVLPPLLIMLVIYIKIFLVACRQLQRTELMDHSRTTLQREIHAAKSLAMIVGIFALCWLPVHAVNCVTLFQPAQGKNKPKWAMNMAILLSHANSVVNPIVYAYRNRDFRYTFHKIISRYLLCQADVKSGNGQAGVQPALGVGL
In words: Displacement of [3H]DPCPX from human Adenosine A2B receptor expressed in HEK293 cells; range 261-336. Type of experiment: cell-based. In a few lines:
(§2)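 Membranes from HEK-293 cells with human recombinant A2B receptor. Incubation 60 min at 25 °C in 50 mM Tris HCl, 10 mM MgCl2, 1 mM EDTA, 0.1 mM benzamidine, pH 7.4, with 2 IU/mL adenosine deaminase and 40 nM [3H]DPCPX. At least six to eight test concentrations. Nonspecific binding defined with NECA. n = 3-6.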

Experiment [5] addresses Adenosine receptors; A2b & A3 (Homo sapiens) (UniProt P29275+P0DMS8). Kind of experiment: Selectivity ratio (h2B/hA3). It is filed as protein assay.
Experiment [6] addresses Adenosine receptors; A1 & A3 (Homo sapiens) (UniProt P30542+P0DMS8). In words: Selectivity ratio (hA1/hA3). Type of experiment: protein assay.
Experiment [7] addresses T1, Adenosine receptor A1. Kind of experiment: Displacement of [3H]DPCPX from human Adenosine A1 receptor expressed in CHO cells; range 264-463. Type of experiment: cell-based. In a few lines:
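Competition binding on membranes of CHO cells stably expressing human A1 receptor, resuspended in 50 mM Tris HCl pH 7.4. Incubation 120 min at 25 °C with 1 nM [3H]DPCPX, 50 µg protein per assay and at least six to eight test concentrations. CHA defined nonspecific binding. Bound ligand separated on glass-fibre filters and counted; n = 3-6.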

Experiment [8] has as its target T4, Adenosine receptor A2b. In words: Displacement of [3H]DPCPX from human Adenosine A2B receptor expressed in HEK293 cells; range 105-170. Type of experiment: cell-based. In a few lines:
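Competition binding on membranes of HEK-293 cells carrying recombinant human A2B receptor. Incubation 60 min at 25 °C in 50 mM Tris HCl pH 7.4 with 10 mM MgCl2, 1 mM EDTA, 0.1 mM benzamidine and 2 IU/mL adenosine deaminase. Radioligand 40 nM [3H]DPCPX, at least six to eight test concentrations. NECA defined nonspecific binding. Bound ligand separated on glass-fibre filters and counted; n = 3-6.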

Experiment [9] deals with T3, Adenosine receptor A2a. Kind of experiment: Displacement of [3H]SCH-58261 from human Adenosine A2A receptor expressed in HEK293 cells; range 25-40. It is filed as cell-based.
The target in experiment [10] is T2, Adenosine receptor A3. Kind of experiment: Displacement of [3H]MRE3008-F20 from human Adenosine A3 receptor expressed in HEK cells; range 0.61-0.84. Type of experiment: cell-based, HEK293.
The target in experiment [11] is T1, Adenosine receptor A1. In words: Displacement of [3H]DPCPX from human Adenosine A1 receptor expressed in CHO cells; range 358-468. Type of experiment: cell-based.
Experiment [12] concerns the target T4, Adenosine receptor A2b. Kind of experiment: Displacement of [3H]DPCPX from human Adenosine A2B receptor expressed in HEK293 cells; range 43-58. It is filed as cell-based. An outline of the steps:
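HEK-293 membranes expressing the human receptor were incubated 60 min at 25 °C. Six to eight test concentrations were used. Nonspecific binding was set with NECA. n = 3-6.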

In experiment [13] the target is T3, Adenosine receptor A2a. In words: Displacement of [3H]SCH-58261 from human Adenosine A2A receptor expressed in HEK293 cells; range 102-215. It is filed as cell-based.
Experiment [14] addresses T2, Adenosine receptor A3. Kind of experiment: Displacement of [3H]MRE3008-F20 from human Adenosine A3 receptor expressed in HEK cells; range 0.12-0.37. It is filed as cell-based, HEK293.
Experiment [15] concerns the target T4, Adenosine receptor A2b. In words: Displacement of [3H]DPCPX from human Adenosine A2B receptor expressed in HEK293 cells; range 162-237. Type of experiment: cell-based. An outline of the steps:
as §2

In experiment [16] the target is T1, Adenosine receptor A1. Kind of experiment: Displacement of [3H]DPCPX from human Adenosine A1 receptor expressed in CHO cells; range 216-412. It is filed as cell-based. An outline of the steps:
as §1

Experiment [17] has as its target T3, Adenosine receptor A2a. Kind of experiment: Displacement of [3H]SCH-58261 from human Adenosine A2A receptor expressed in HEK293 cells; range 108-163. Type of experiment: cell-based.
Experiment [18] addresses T2, Adenosine receptor A3. In words: biochemical.
The target of experiment [19] is T1, Adenosine receptor A1. Kind of experiment: Displacement of [3H]DPCPX from human Adenosine A1 receptor expressed in CHO cells. Type of experiment: cell-based. In a few lines: as §1
The target in experiment [20] is T4, Adenosine receptor A2b. In words: Displacement of [3H]DPCPX binding at human Adenosine A2B receptor expressed in HEK293 cells. Type of experiment: cell-based. In a few lines: as §2
In experiment [21] the target is T2, Adenosine receptor A3. Kind of experiment: Displacement of [3H]MRE3008-F20 from human Adenosine A3 receptor expressed in HEK cells; range 31-50. It is filed as cell-based, HEK293.
Experiment [22] concerns the target T3, Adenosine receptor A2a. Kind of experiment: Displacement of [3H]SCH-58261 from human Adenosine A2A receptor expressed in HEK293 cells; range 199-311. Type of experiment: cell-based.

T3 sequence (P29274 whole entry): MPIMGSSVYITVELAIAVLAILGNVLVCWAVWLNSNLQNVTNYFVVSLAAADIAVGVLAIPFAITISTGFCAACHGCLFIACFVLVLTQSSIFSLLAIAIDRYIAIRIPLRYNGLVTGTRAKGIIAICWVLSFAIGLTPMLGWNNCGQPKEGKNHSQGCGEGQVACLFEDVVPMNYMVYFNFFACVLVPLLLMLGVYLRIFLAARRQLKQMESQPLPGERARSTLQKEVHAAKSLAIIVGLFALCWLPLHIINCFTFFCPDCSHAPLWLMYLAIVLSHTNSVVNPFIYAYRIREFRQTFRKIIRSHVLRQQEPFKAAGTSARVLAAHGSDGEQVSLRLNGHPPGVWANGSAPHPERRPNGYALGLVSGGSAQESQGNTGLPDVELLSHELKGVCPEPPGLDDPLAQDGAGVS

`CCn1cc2c(nc(NC(=O)Nc3ccc(Br)cc3)n3nc(-c4ccco4)nc23)n1`: the Ki on Adenosine receptor A1 [1] was 500 nM; on Adenosine receptor A3 [2], 0.37 nM; at Adenosine receptor A2a [3], 40 nM; on Adenosine receptor A2b [4] it was 296 nM. Moreover, the Ratio was 800 in experiment [5] and 1350 in experiment [6].

In the case of `CCCCn1cc2c(nc(NC(=O)Nc3ccc(C(F)(F)F)cc3)n3nc(-c4ccco4)nc23)n1`, the Ki on Adenosine receptor A1 [7] worked out at 350 nM; on Adenosine receptor A2b [8], 130 nM; on Adenosine receptor A2a [9] it was 31 nM; on Adenosine receptor A3 [10], 0.72 nM. The results for the Ratio in experiment [5] and in experiment [6] were 181 and 486, respectively.

For `CCCCn1cc2c(nc(NC(=O)Nc3ccccc3)n3nc(-c4ccco4)nc23)n1`, the inhibition constant Ki at Adenosine receptor A1 [11] stood at 409 nM; on Adenosine receptor A2b [12], 50 nM; on Adenosine receptor A2a [13] it was 148 nM; at Adenosine receptor A3 [14], 0.21 nM. In addition, the Ratio in experiment [5] came out at 238; in experiment [6], 1950.

As for `CCn1cc2c(nc(NC(=O)Nc3ccccc3OC)n3nc(-c4ccco4)nc23)n1`, the inhibitory constant (Ki) on Adenosine receptor A2b [15] was found to be 196 nM; at Adenosine receptor A1 [16], 300 nM; at Adenosine receptor A2a [17], 133 nM; on Adenosine receptor A3 [18], 0.56 nM. For the same compound, the Ratio in [5] stood at 350; in experiment [6] it was 536.

On to `CCn1cc2c(nc(NC(=O)Nc3ccc(S(=O)(=O)O)cc3)n3nc(-c4ccco4)nc23)n1`, for which the Ki is over 10 µM at Adenosine receptor A1 [19], over 10 µM at Adenosine receptor A2b [20], 40 nM on Adenosine receptor A3 [21] and 249 nM on Adenosine receptor A2a [22]. Besides, the Ratio in experiment [5] and in experiment [6] was over 250 throughout.
